Results reported in ChEMBL document CHEMBL3627671, “Novel derivatives of nitro-substituted salicylic acids: Synthesis, antimicrobial activity and cytotoxicity” (Bioorg Med Chem, 2015).
Converted amounts (≈) assume the structure as drawn.

Columns and labels:
[1] = Selectivity index, ratio of CI50 for human HepG2 cells to MIC100 for Mycobacterium tuberculosis H37Rv 331/88
Mycobacterium kansasii [2] = assay: Antimycobacterial activity against Mycobacterium kansasii 6509/96 after 21 days; format: functional; details: 6509/96, 504 h
Procedure, shortened: (§1)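 Šula's semisynthetic medium micromethod at 37 °C, read after 7, 14 and 21 days. The 1.0 McFarland suspension was diluted 10^-4. MIC determined. 6509/96 is a clinical isolate.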

[3] = test system: Mycobacterium tuberculosis; assay: Antimycobacterial activity against Mycobacterium tuberculosis H37Rv 331/88 after 21 days; format: functional; details: H37Rv 331/88, 504 h
Mycobacterium kansasii [4] = assay: Antimycobacterial activity against Mycobacterium kansasii 235/80 after 7 days; format: functional; details: 235/80, 168 h; procedure, shortened: as §1
Mycobacterium kansasii [5] = assay: Antimycobacterial activity against Mycobacterium kansasii 235/80 after 14 days; format: functional; details: 235/80, 336 h; procedure, shortened: as §1
Mycobacterium kansasii [6] = assay: Antimycobacterial activity against Mycobacterium kansasii 6509/96 after 14 days; format: functional; details: 6509/96, 336 h; procedure, shortened: as §1
Mycobacterium kansasii [7] = assay: Antimycobacterial activity against Mycobacterium kansasii 235/80 after 21 days; format: functional; details: 235/80, 504 h; procedure, shortened: as §1
HepG2 = assay: Cytotoxicity against human HepG2 cells after 24 hrs […]; format: cell-based; details: HepG2, 24 h
Mycobacterium avium [8] = assay: Antimycobacterial activity against Mycobacterium avium 330/80 after 14 days; format: functional; details: 330/80, 336 h
[9] = test system: Mycobacterium tuberculosis; assay: Antimycobacterial activity against Mycobacterium tuberculosis H37Rv 331/88 after 14 days; format: functional; details: H37Rv 331/88, 336 h
Mycobacterium avium [10] = assay: Antimycobacterial activity against Mycobacterium avium 330/80 after 21 days; format: functional; details: 330/80, 504 h
Mycobacterium kansasii [11] = assay: Antimycobacterial activity against Mycobacterium kansasii 6509/96 after 7 days; format: functional; details: 6509/96, 168 h; procedure, shortened: as §1
[12] = test system: Trichophyton mentagrophytes; assay: Antifungal activity against Trichophyton mentagrophytes 445 after 48 hrs by microdilution broth method; format: functional; details: Trichophyton mentagrophytes, 445, 48 h
[13] = test system: Staphylococcus epidermidis; assay: Antibacterial activity against Staphylococcus epidermidis H 6966/08 after 48 hrs by microdilution broth method; format: functional; details: H 6966/08, 48 h
Procedure, shortened: (§2)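 Mueller-Hinton broth microdilution (modified M07-A07), pH 7.4 (±0.2). Compounds dissolved in DMSO, tested at final 500 to 0.49 µmol/L. Inoculum in sterile water matched to 0.5 McFarland. Incubated in the dark, humid atmosphere, 35 °C, read at 24 and 48 h visually and at 540 nm. MIC taken as ≥95% growth reduction (IC95) versus control.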

[14] = test system: Trichophyton mentagrophytes; assay: Antifungal activity against Trichophyton mentagrophytes 445 after 24 hrs by microdilution broth method; format: functional; details: Trichophyton mentagrophytes, 445, 24 h
Candida albicans [15] = assay: Antifungal activity against Candida albicans ATCC 44859 after 24 hrs by microdilution broth method; format: functional; details: ATCC 44859, 24 h
Procedure, shortened: (§3)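 CLSI M27-A3 broth microdilution in RPMI 1640 with glutamine, buffered to pH 7.0 with MOPS; DMSO diluent. Yeast inoculum 5 × 10^3 ± 0.2 CFU/mL. Moulds grown on Sabouraud agar 3–10 days before spore harvest, final inoculum 0.5-5 × 10^4 CFU/mL, checked in a Bürker chamber. Incubated dark, humid, 35 °C, read at 24 and 48 h visually and at 540 nm. MIC taken as ≥80% (yeasts) or ≥50% (filamentous) growth reduction versus control.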

Pseudomonas aeruginosa [16] = assay: Antibacterial activity against Pseudomonas aeruginosa CCM 1961 after 48 hrs by microdilution broth method; format: functional; details: CCM 1961, 48 h; procedure, shortened: as §2
Escherichia coli [17] = assay: Antibacterial activity against Escherichia coli CCM4517 after 48 hrs by microdilution broth method; format: functional; details: CCM4517, 48 h; procedure, shortened: as §2
Candida tropicalis [18] = assay: Antifungal activity against Candida tropicalis 156 after 48 hrs by microdilution broth method; format: functional; details: Candida tropicalis, 156, 48 h; procedure, shortened: as §3
Staphylococcus aureus [19] = assay: Antibacterial activity against Staphylococcus aureus CCM 4516/08 after 48 hrs by microdilution broth method; format: functional; details: CCM 4516/08, 48 h
Enterococcus sp. [20] = assay: Antibacterial activity against Enterococcus sp. J 14365/08 after 24 hrs by microdilution broth method; format: functional; details: J 14365/08, 24 h; procedure, shortened: as §2
Escherichia coli [21] = assay: Antibacterial activity against Escherichia coli CCM4517 after 24 hrs by microdilution broth method; format: functional; details: CCM4517, 24 h; procedure, shortened: as §2
Enterococcus sp. [22] = assay: Antibacterial activity against Enterococcus sp. J 14365/08 after 48 hrs by microdilution broth method; format: functional; details: J 14365/08, 48 h; procedure, shortened: as §2
Klebsiella pneumoniae [23] = assay: Antibacterial activity against Klebsiella pneumoniae D 11750/08 after 48 hrs by microdilution broth method; format: functional; details: D 11750/08, 48 h; procedure, shortened: as §2
Aspergillus fumigatus [24] = assay: Antifungal activity against Aspergillus fumigatus 231 after 24 hrs by microdilution broth method; format: functional; details: Aspergillus fumigatus, 231, 24 h; procedure, shortened: as §3
Nakaseomyces glabratus [25] = assay: Antifungal activity against Candida glabrata 20/I after 24 hrs by microdilution broth method; format: functional; procedure, shortened: as §3
Candida albicans [26] = assay: Antifungal activity against Candida albicans ATCC 44859 after 48 hrs by microdilution broth method; format: functional; details: ATCC 44859, 48 h; procedure, shortened: as §3
Klebsiella pneumoniae [27] = assay: Antibacterial activity against Klebsiella pneumoniae D 11750/08 after 24 hrs by microdilution broth method; format: functional; details: D 11750/08, 24 h; procedure, shortened: as §2
Trichosporon asahii [28] = assay: Antifungal activity against Trichosporon asahii 1188 after 48 hrs by microdilution broth method; format: functional; details: Trichosporon asahii, 1188, 48 h; procedure, shortened: as §3
Klebsiella pneumoniae [29] = assay: Antibacterial activity against ESBL-positive Klebsiella pneumoniae J 14368/08 after 24 hrs by microdilution broth method; format: functional; details: J 14368/08, 24 h; procedure, shortened: as §2
Staphylococcus aureus [30] = assay: Antibacterial activity against Staphylococcus aureus CCM 4516/08 after 24 hrs by microdilution broth method; format: functional; details: CCM 4516/08, 24 h
Lichtheimia corymbifera [31] = assay: Antifungal activity against Absidia corymbifera 272 after 48 hrs by microdilution broth method; format: functional; details: Lichtheimia corymbifera, 272, 48 h; procedure, shortened: as §3
Pichia kudriavzevii [32] = assay: Antifungal activity against Candida krusei E28 after 24 hrs by microdilution broth method; format: functional; details: E28, 24 h; procedure, shortened: as §3
Trichosporon asahii [33] = assay: Antifungal activity against Trichosporon asahii 1188 after 24 hrs by microdilution broth method; format: functional; details: Trichosporon asahii, 1188, 24 h; procedure, shortened: as §3
Klebsiella pneumoniae [34] = assay: Antibacterial activity against ESBL-positive Klebsiella pneumoniae J 14368/08 after 48 hrs by microdilution broth method; format: functional; details: J 14368/08, 48 h; procedure, shortened: as §2
Pichia kudriavzevii [35] = assay: Antifungal activity against Candida krusei E28 after 48 hrs by microdilution broth method; format: functional; details: E28, 48 h; procedure, shortened: as §3
Staphylococcus aureus [36] = assay: Antibacterial activity against methicillin-resistant Staphylococcus aureus H 5996/08 after 48 hrs by microdilution broth method; format: functional; details: H 5996/08, 48 h
Candida tropicalis [37] = assay: Antifungal activity against Candida tropicalis 156 after 24 hrs by microdilution broth method; format: functional; details: Candida tropicalis, 156, 24 h; procedure, shortened: as §3
Aspergillus fumigatus [38] = assay: Antifungal activity against Aspergillus fumigatus 231 after 48 hrs by microdilution broth method; format: functional; details: Aspergillus fumigatus, 231, 48 h; procedure, shortened: as §3
Nakaseomyces glabratus [39] = assay: Antifungal activity against Candida glabrata 20/I after 48 hrs by microdilution broth method; format: functional; procedure, shortened: as §3
Staphylococcus aureus [40] = assay: Antibacterial activity against methicillin-resistant Staphylococcus aureus H 5996/08 after 24 hrs by microdilution broth method; format: functional; details: H 5996/08, 24 h
Pseudomonas aeruginosa [41] = assay: Antibacterial activity against Pseudomonas aeruginosa CCM 1961 after 24 hrs by microdilution broth method; format: functional; details: CCM 1961, 24 h; procedure, shortened: as §2
[42] = test system: Staphylococcus epidermidis; assay: Antibacterial activity against Staphylococcus epidermidis H 6966/08 after 24 hrs by microdilution broth method; format: functional; details: H 6966/08, 24 h; procedure, shortened: as §2
Lichtheimia corymbifera [43] = assay: Antifungal activity against Absidia corymbifera 272 after 24 hrs by microdilution broth method; format: functional; details: Lichtheimia corymbifera, 272, 24 h; procedure, shortened: as §3

O=C(Nc1ccc(C(F)(F)F)cc1)c1cccc([N+](=O)[O-])c1O
Selectivity Index [1]: 0.25
MIC (Mycobacterium kansasii [2]): 125 µM (≈ 40.8 µg/mL)
MIC [3]: 32 µM (≈ 10.4 µg/mL)
MIC (Mycobacterium kansasii [4]): 62.5 µM (≈ 20.4 µg/mL)
MIC (Mycobacterium kansasii [5]): 125 µM (≈ 40.8 µg/mL)
MIC (Mycobacterium kansasii [6]): 62.5 µM (≈ 20.4 µg/mL)
MIC (Mycobacterium kansasii [7]): 125 µM (≈ 40.8 µg/mL)
IC50 (HepG2): 8 µM
MIC (Mycobacterium avium [8]): 250 µM (≈ 81.6 µg/mL)
MIC [9]: 32 µM (≈ 10.4 µg/mL)
MIC (Mycobacterium avium [10]): 250 µM (≈ 81.6 µg/mL)
MIC (Mycobacterium kansasii [11]): 62.5 µM (≈ 20.4 µg/mL)

O=C(Nc1cccc(F)c1)c1cc([N+](=O)[O-])ccc1O
MIC [12]: 500 µM (≈ 138 µg/mL)
MIC [13]: 250 µM (≈ 69.1 µg/mL)
MIC [14]: 500 µM (≈ 138 µg/mL)
MIC (Candida albicans [15]): > 500 µM
MIC (Pseudomonas aeruginosa [16]): > 500 µM
MIC (Mycobacterium kansasii [2]): 62.5 µM (≈ 17.3 µg/mL)
MIC (Escherichia coli [17]): > 500 µM
MIC (Candida tropicalis [18]): > 500 µM
MIC (Staphylococcus aureus [19]): 125 µM (≈ 34.5 µg/mL)
MIC [3]: 32 µM (≈ 8.84 µg/mL)
MIC (Enterococcus sp. [20]): > 500 µM
MIC (Escherichia coli [21]): > 500 µM
MIC (Mycobacterium kansasii [4]): 16 µM (≈ 4.42 µg/mL)
MIC (Enterococcus sp. [22]): > 500 µM
MIC (Klebsiella pneumoniae [23]): > 500 µM
MIC (Aspergillus fumigatus [24]): > 500 µM
MIC (Nakaseomyces glabratus [25]): > 500 µM
MIC (Mycobacterium kansasii [5]): 62.5 µM (≈ 17.3 µg/mL)
MIC (Candida albicans [26]): > 500 µM
MIC (Mycobacterium kansasii [6]): 62.5 µM (≈ 17.3 µg/mL)
MIC (Klebsiella pneumoniae [27]): > 500 µM
MIC (Trichosporon asahii [28]): > 500 µM
MIC (Klebsiella pneumoniae [29]): > 500 µM
MIC (Staphylococcus aureus [30]): 125 µM (≈ 34.5 µg/mL)
MIC (Lichtheimia corymbifera [31]): > 500 µM
MIC (Mycobacterium kansasii [7]): 62.5 µM (≈ 17.3 µg/mL)
MIC (Pichia kudriavzevii [32]): > 500 µM
MIC (Trichosporon asahii [33]): > 500 µM
MIC (Klebsiella pneumoniae [34]): > 500 µM
MIC (Pichia kudriavzevii [35]): > 500 µM
MIC (Staphylococcus aureus [36]): 125 µM (≈ 34.5 µg/mL)
MIC (Candida tropicalis [37]): > 500 µM
MIC (Aspergillus fumigatus [38]): > 500 µM
MIC (Nakaseomyces glabratus [39]): > 500 µM
MIC (Staphylococcus aureus [40]): 125 µM (≈ 34.5 µg/mL)
MIC (Mycobacterium avium [8]): 125 µM (≈ 34.5 µg/mL)
MIC (Pseudomonas aeruginosa [41]): > 500 µM
MIC [9]: 16 µM (≈ 4.42 µg/mL)
MIC [42]: 125 µM (≈ 34.5 µg/mL)
MIC (Mycobacterium avium [10]): 125 µM (≈ 34.5 µg/mL)
MIC (Lichtheimia corymbifera [43]): > 500 µM
MIC (Mycobacterium kansasii [11]): 32 µM (≈ 8.84 µg/mL)
